Data on 19 molecules can be found in ChEMBL document CHEMBL1132280, “Discovery of potent and selective SH2 inhibitors of the tyrosine kinase ZAP-70” (J Med Chem, 1999).

For orientation: IC50 means the midpoint of a concentration-inhibition curve.

Holding throughout (set-up): species or system Escherichia coli
The target in assay [1] is Tyrosine-protein kinase SYK (Homo sapiens, UniProt P43405). Nature of the assay: Binding affinity against Syk protein tyrosine kinase SH2 domain.
For assay [2], the target named is Proto-oncogene tyrosine-protein kinase Src (Homo sapiens, UniProt P12931). Description: Binding affinity against Src SH2 domain.
Chain of Proto-oncogene tyrosine-protein kinase Src (P12931 2-536 limits assumed): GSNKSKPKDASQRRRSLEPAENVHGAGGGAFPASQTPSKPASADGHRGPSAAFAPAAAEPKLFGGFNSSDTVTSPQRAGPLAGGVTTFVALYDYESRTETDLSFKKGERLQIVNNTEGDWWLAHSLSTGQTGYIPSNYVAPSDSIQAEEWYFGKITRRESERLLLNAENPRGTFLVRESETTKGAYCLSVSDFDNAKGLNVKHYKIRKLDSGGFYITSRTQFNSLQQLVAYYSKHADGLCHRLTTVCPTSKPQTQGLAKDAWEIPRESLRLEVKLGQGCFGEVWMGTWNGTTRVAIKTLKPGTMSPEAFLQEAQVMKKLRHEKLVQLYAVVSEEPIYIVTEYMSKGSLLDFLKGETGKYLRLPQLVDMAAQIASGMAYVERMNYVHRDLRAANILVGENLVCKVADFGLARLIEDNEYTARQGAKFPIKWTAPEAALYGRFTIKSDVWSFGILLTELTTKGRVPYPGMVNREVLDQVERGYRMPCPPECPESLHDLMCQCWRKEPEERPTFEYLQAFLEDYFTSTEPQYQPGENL
Assay [3] addresses Growth factor receptor-bound protein 2 (Homo sapiens, UniProt P62993). Nature of the assay: Binding affinity against Growth factor receptor bound protein 2. The procedure, abridged:
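Fluorescence polarization competition assay using human Grb2 SH2 (residues 55–152), expressed in E. coli BL21(DE3) and purified on phosphotyrosine-agarose. Compounds were serially diluted 1:2 across 1000–0.04 μM in 20 mM phosphate pH 7.4 with 100 mM NaCl, 10 mM DTT, 4% DMSO, 1 mM EDTA and 0.1% bovine γ-globulin. They were added to 1.25 µM protein premixed with 20 nM fluorescein-labelled peptide (ex 485/em 530 nm). IC50 was taken from percent tracer bound relative to vehicle, as the mean of ≥3 experiments.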

The target in assay [4] is T1, Tyrosine-protein kinase ZAP-70 (Homo sapiens, UniProt P43403).
T1 sequence (P43403 whole entry): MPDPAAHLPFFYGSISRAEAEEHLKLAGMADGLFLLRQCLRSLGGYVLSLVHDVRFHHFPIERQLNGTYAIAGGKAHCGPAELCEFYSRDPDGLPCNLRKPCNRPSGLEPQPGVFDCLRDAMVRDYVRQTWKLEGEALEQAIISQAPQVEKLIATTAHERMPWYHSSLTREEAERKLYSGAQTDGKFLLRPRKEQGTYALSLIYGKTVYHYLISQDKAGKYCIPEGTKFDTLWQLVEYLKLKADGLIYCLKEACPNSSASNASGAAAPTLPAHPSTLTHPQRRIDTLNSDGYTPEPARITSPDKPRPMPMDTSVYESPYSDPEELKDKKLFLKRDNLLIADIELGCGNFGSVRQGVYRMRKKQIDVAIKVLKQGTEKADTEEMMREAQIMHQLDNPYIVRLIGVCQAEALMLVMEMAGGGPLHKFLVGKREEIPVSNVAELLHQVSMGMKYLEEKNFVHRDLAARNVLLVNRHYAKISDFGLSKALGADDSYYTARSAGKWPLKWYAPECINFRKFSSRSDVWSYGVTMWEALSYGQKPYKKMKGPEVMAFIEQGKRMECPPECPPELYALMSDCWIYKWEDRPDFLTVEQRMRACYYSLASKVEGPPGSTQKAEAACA
Description: Binding affinity against SH2 domain of Zeta-chain (TCR) associated protein kinase 70 kDa.

Structures are written as SMILES. Square brackets hold non-standard residues; d marks the D form. Peptide text beside a SMILES is read from it. pY = N[C@@H](Cc1ccc(OP(=O)(O)O)cc1)C(=O)O Where only a bound is given, the exact number is not on record here.

Chain of Growth factor receptor-bound protein 2 (P62993 whole entry, the tested form may be a part): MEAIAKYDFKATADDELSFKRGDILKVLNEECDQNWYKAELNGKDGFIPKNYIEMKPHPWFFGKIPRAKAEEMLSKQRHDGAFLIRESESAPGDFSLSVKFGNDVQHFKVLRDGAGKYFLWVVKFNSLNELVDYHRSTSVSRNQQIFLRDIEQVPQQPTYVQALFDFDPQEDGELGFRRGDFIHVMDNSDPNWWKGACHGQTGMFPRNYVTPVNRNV

Take `CC(=O)N[C@@H](Cc1ccc(OP(=O)(O)O)cc1)C(=O)N[C@@H](CCC(N)=O)c1nc(Cc2ccccc2)no1`: the half-inhibitory concentration (IC50) is more than 500 µM in assay [1], 72 µM in assay [2], 456 µM in assay [3] and more than 500 µM in assay [4].

In the case of `CC(=O)N[C@@H](Cc1ccc(OP(=O)(O)O)cc1)C(=O)N[C@@H](CO)c1nc(Cc2ccc(C(F)(F)F)cc2)no1`, the concentration for half-maximal inhibition (IC50) in assay [1] is more than 500 µM; in assay [2] it was 282 µM; in assay [3] it was more than 500 µM.

In the case of `O=C(Cc1ccccc1)N[C@@H](Cc1ccc(OP(=O)(O)O)cc1)C(=O)N[C@@H](CO)c1nc(Cc2ccc(Cl)c(Cl)c2)no1`, the values for the IC50 in assay [1], in assay [2] and in assay [3] were more than 500 µM, 35 µM and 263 µM, respectively.

On to `CC(=O)N[C@@H](Cc1ccc(OP(=O)(O)O)cc1)C(=O)NC(C)(C)c1nc(Cc2ccc(C(F)(F)F)cc2)no1`, for which the concentration for half-maximal inhibition (IC50) is more than 500 µM in assay [1], 489 µM in assay [2] and 228 µM in assay [4].

Consider `O=C(Cc1ccccc1)N[C@@H](Cc1ccc(OP(=O)(O)O)cc1)C(=O)N[C@@H](CO)c1nc(Cc2ccc(C(F)(F)F)cc2)no1`, for which the IC50 in assay [1] is 318 µM; in assay [2] it was 161 µM; in assay [3], more than 500 µM.

For the molecule `O=C(Cc1ccccc1)N[C@@H](Cc1ccc(OP(=O)(O)O)cc1)C(=O)N[C@@H](CO)c1nc(Cc2ccc3ccccc3c2)no1`, the IC50 is more than 500 µM in assay [1], 68 µM in assay [2] and 368 µM in assay [3].

In the case of `CC(=O)N[C@@H](Cc1ccc(OP(=O)(O)O)cc1)C(=O)N[C@@H](CCc1ccccc1)c1nc(Cc2ccc(C(F)(F)F)cc2)no1`, the half-maximal inhibitory concentration (IC50) in assay [1] is 323 µM; in assay [2], 95 µM; in assay [3], more than 500 µM.

Take `CC(=O)N[C@@H](Cc1ccc(OP(=O)(O)O)cc1)C(=O)N[C@@H](CC(N)=O)C(=O)N[C@@H](CCC(=O)O)C(=O)N[C@@H](CC(C)C)C(N)=O` (Ac-[pY]NEL-NH2): the IC50 in assay [1] stood at 420 µM; in assay [2], 237 µM; in assay [4] it was 422 µM.

For the molecule `CC(=O)N[C@@H](Cc1ccc(OP(=O)(O)O)cc1)C(=O)N[C@@H](CC(=O)O)C(=O)N[C@H](C(=O)N[C@@H](CC(C)C)C(N)=O)C(C)C` (Ac-[pY]DVL-NH2), the concentration for half-maximal inhibition (IC50) in assay [1] amounted to 389 µM; in assay [2] it was 261 µM; in assay [4] it was 328 µM.

Turning to `CC(=O)N[C@@H](Cc1ccc(OP(=O)(O)O)cc1)C(=O)N[C@@H](CCC(N)=O)c1nc(Cc2ccc(Cl)cc2Cl)no1`, the results for the IC50 in assay [1], in assay [2] and in assay [4] were more than 500 µM, more than 500 µM and 184 µM, respectively.

On to `CC(=O)N[C@@H](Cc1ccc(OP(=O)(O)O)cc1)C(=O)NCCc1nc(Cc2ccc(C(F)(F)F)cc2)no1`, for which the concentration for half-maximal inhibition (IC50) in assay [1], in assay [2] and in assay [4] was more than 500 µM each time.

Consider `CC(=O)N[C@@H](Cc1ccc(OP(=O)(O)O)cc1)C(=O)N[C@@H](CCC(N)=O)c1nc(Cc2ccc(Cl)c(Cl)c2)no1`, for which the half-inhibitory concentration (IC50) in assay [1] is more than 500 µM; in assay [2], 206 µM; in assay [3], 441 µM.

As to `CC(=O)N[C@@H](Cc1ccc(OP(=O)(O)O)cc1)C(=O)N[C@@H](CCC(N)=O)c1nc(CCc2ccccc2)no1`, the IC50 in assay [1] is more than 500 µM; in assay [2], 156 µM; in assay [4], more than 500 µM.

`CC(=O)N[C@@H](Cc1ccc(OP(=O)(O)O)cc1)C(=O)NCc1nc(Cc2ccc(C(F)(F)F)cc2)no1`: the half-maximal inhibitory concentration (IC50) was more than 500 µM in assay [1], more than 500 µM in assay [2] and 128 µM in assay [4].

As for `CC(=O)N[C@@H](Cc1ccc(OP(=O)(O)O)cc1)C(=O)N[C@@H](C)c1nc(Cc2ccc(C(F)(F)F)cc2)no1`, the IC50 is more than 500 µM in assay [1], 210 µM in assay [2] and more than 500 µM in assay [3].

As for `CC(=O)N[C@@H](Cc1ccc(OP(=O)(O)O)cc1)C(=O)N[C@@H](CCc1ccccc1)c1nc(Cc2ccc3ccccc3c2)no1`, the IC50 in assay [1] was 288 µM; in assay [2], 78 µM; in assay [3], more than 500 µM.

Take `CC(=O)N[C@@H](Cc1ccc(OP(=O)(O)O)cc1)C(=O)N[C@@H](CO)c1nc(Cc2ccc(Cl)c(Cl)c2)no1`: the IC50 in assay [1] is more than 500 µM; in assay [2], 75 µM; in assay [3] it was more than 500 µM.

`CC[C@H](C)[C@H](NC(=O)[C@H](CCC(=O)O)NC(=O)[C@H](CCC(=O)O)NC(=O)[C@H](Cc1ccc(OP(=O)(O)O)cc1)NC(C)=O)C(N)=O`: the 50% inhibitory concentration (IC50) in assay [1] came to 171 µM; in assay [2], 6 µM; in assay [4], 530 µM.

On to `CC(=O)N[C@@H](Cc1ccc(OP(=O)(O)O)cc1)C(=O)N[C@@H](CO)c1nc(Cc2ccc3ccccc3c2)no1`, for which the IC50 in assay [1] was more than 500 µM; in assay [2], 99 µM; in assay [3], 479 µM.
